This note sets out measurements from ChEMBL document CHEMBL1133558, “Structural determinants of AMPA agonist activity in analogues of 2-amino-3-(3-carboxy-5-methyl-4-isoxazolyl)propionic acid: synthesis and pharmacology” (J Med Chem, 2000).

SMILES strings stand for the structures.

As a reminder, the EC50 is the concentration needed to bring the measured effect to its halfway point. Read a low EC50 as greater potency. The term IC50 denotes the midpoint of a concentration-inhibition curve.

The target in assay [1] is T1, Glutamate receptor ionotropic, AMPA (Rattus norvegicus, UniProt P19490+P19491+P19492+P19493). Put plainly: Agonistic activity electrophysiologically against AMPA using rat cortical wedge preparation. In kind it is functional.
For assay [2], the target named is T1, Glutamate receptor ionotropic, AMPA. The assay can be described thus: Inhibition of [3H]AMPA binding to rat brain membranes. In kind it is cell membranes, Membrane.
Assay [3] concerns the target Glutamate NMDA receptor. The assay can be described thus: Inhibition of [3H]CPP binding to rat brain membranes. It counts as cell membranes, Membrane.
Assay [4] addresses Glutamate receptor ionotropic, kainate. Put plainly: Inhibition of [3H]-Kainic acid binding to rat brain membranes. In kind it is cell membranes, Membrane.
Assay [5] deals with Glutamate NMDA receptor. Put plainly: Tested in vitro for the antagonistic activity electrophysiologically against NMDA using rat cortical wedge preparation. It counts as functional. A digest of the protocol: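 Rat cortical wedge preparation. The cortex was superfused with Mg²⁺-free Krebs buffer and the corpus callosum with Mg²⁺- and Ca²⁺-free Krebs buffer, at 25 °C. Compounds were added to the cortical superfusate, and the potential difference between the electrodes was recorded on a chart recorder.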

Assay [6] has as its target Glutamate receptor ionotropic, NMDA (Rattus norvegicus). The assay can be described thus: Tested in vitro for the antagonistic activity electrophysiologically against NMDA using rat cortical wedge preparation.

Regarding `COc1noc(C(=O)O)c1CC(N)C(=O)O` (centres undefined), the EC50 in assay [1] turned out to be 1.2 µM. Also, the IC50 was 0.11 µM in assay [2], greater than 100 µM at Glutamate NMDA receptor [3] and greater than 100 µM in assay [4].

For `NC(Cc1c(C(=O)O)on(Cc2ccccc2)c1=O)C(=O)O` (centres undefined), the IC50 against Glutamate NMDA receptor [5] is 704 µM; in assay [2] it was greater than 100 µM; at Glutamate NMDA receptor [3] it was greater than 100 µM; in assay [4] it was greater than 100 µM.

In turn, `Cn1oc(C(=O)O)c(CC(N)C(=O)O)c1=O` (centres undefined) gave an EC50 in assay [1] greater than 1000 µM. For the same molecule, the IC50 (in assay [2]; on Glutamate NMDA receptor [3]; in assay [4]) was greater than 100 µM each time.

`CCCCCOc1noc(C(=O)O)c1CC(N)C(=O)O` (centres undefined): the EC50 in assay [1] was found to be 1000 µM. Also, the IC50 (in assay [2]; on Glutamate NMDA receptor [3]; in assay [4]) was greater than 100 µM in each case.

As to `C=CCOc1noc(C(=O)O)c1CC(N)C(=O)O` (centres undefined), in assay [1], the EC50 came out at 40 µM. Also, the IC50 in assay [2] was 7.2 µM; on Glutamate NMDA receptor [3] it was greater than 100 µM; in assay [4], greater than 100 µM.

`NC(Cc1c(OCc2ccccc2)noc1C(=O)O)C(=O)O` (centres undefined): in assay [1], the EC50 was greater than 1000 µM. In addition, the IC50 (in assay [2]; on Glutamate NMDA receptor [3]; in assay [4]) was greater than 100 µM in each case.

`C/C=C/COc1noc(C(=O)O)c1CC(N)C(=O)O` (centres undefined): in assay [1], the concentration for a half-maximal effect (EC50) came to 500 µM. Besides, the IC50 (in assay [2]; at Glutamate NMDA receptor [3]; in assay [4]) was greater than 100 µM in each case.

Regarding `CCOc1noc(-c2nc[nH]n2)c1CC(N)C(=O)O` (centres undefined), the EC50 in assay [1] is greater than 100 µM. For the same molecule, the IC50 (in assay [2]; at Glutamate NMDA receptor [3]; in assay [4]) was greater than 100 µM throughout.

Molecule `CCCCOc1noc(C(=O)O)c1CC(N)C(=O)O` (centres undefined) yielded an EC50 in assay [1] of 406 µM. Moreover, the IC50 (in assay [2]; on Glutamate NMDA receptor [3]; in assay [4]) was greater than 100 µM throughout.

In turn, `CC(C)Oc1noc(C(=O)O)c1CC(N)C(=O)O` (centres undefined) gave an EC50 in assay [1] of 37 µM. Further, the IC50 in assay [2] was 5.5 µM; on Glutamate NMDA receptor [3] it was greater than 100 µM; in assay [4] it was greater than 100 µM.

Turning to `NC(Cc1c(O)noc1C(=O)O)C(=O)O` (centres undefined), the EC50 in assay [1] was greater than 1000 µM. Also, the IC50 (in assay [2]; on Glutamate NMDA receptor [3]; in assay [4]) was greater than 100 µM in each case.

Take `CCOc1noc(C(=O)O)c1CC(N)C(=O)O` (centres undefined): the EC50 in assay [1] was determined as 4.8 µM. In addition, the values for the IC50 (in assay [2]; at Glutamate NMDA receptor [3]; in assay [4]) were 1 µM, greater than 100 µM and greater than 100 µM, respectively.

Consider `CCOc1noc(C(=O)O)c1C/N=c1\c(O)c(O)c1=N`, for which the IC50 was greater than 100 µM in assay [2], 76 µM on Glutamate NMDA receptor [3], 603 µM in assay [6] and greater than 100 µM in assay [4].

`CCn1oc(C(=O)O)c(CC(N)C(=O)O)c1=O` (centres undefined) registered an EC50 in assay [1] greater than 500 µM. For the same molecule, the IC50 (in assay [2]; at Glutamate NMDA receptor [3]; in assay [4]) was greater than 100 µM throughout.

`CCCOc1noc(C(=O)O)c1CC(N)C(=O)O` (centres undefined): in assay [1], the response was half-maximal at 79 µM (EC50). In addition, the IC50 in assay [2] was 14 µM; on Glutamate NMDA receptor [3] it was greater than 100 µM; in assay [4], greater than 100 µM.

For the molecule `CCOc1noc(-c2nn[nH]n2)c1CC(N)C(=O)O` (centres undefined), the EC50 in assay [1] worked out at 2000 µM. For the same molecule, the IC50 (in assay [2]; at Glutamate NMDA receptor [3]; in assay [4]) was greater than 100 µM in each case.
